Source: ChEMBL document CHEMBL2424598, “Identification and optimization of pteridinone Toll-like receptor 7 (TLR7) agonists for the oral treatment of viral hepatitis” (J Med Chem, 2013)

Legend:
Homo sapiens = species: Homo sapiens; assay: Selectivity ratio of MEC for TLR8-mediated TNFalpha production in human PBMC to MEC for TLR7-mediated IFNalpha production in human PBMC
In short: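 Cryopreserved human PBMCs came from leukapheresis of a single healthy donor selected as a consistent responder. Cells were incubated with compound for 24 h over an eight-point concentration range, and cytokine release was measured. MEC is the lowest concentration giving cytokine levels at least 3-fold above untreated cultures, determined per cytokine.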

[1] = molecular target: T1, Toll-like receptor 7 (Homo sapiens) (UniProt Q9NYK1); assay: Agonist activity at TLR7-mediated IFNalpha production in human PBMC assessed as minimum concentration of compound necessary to generate >3 fold of cytokine levels relative to control
T1 sequence (whole entry): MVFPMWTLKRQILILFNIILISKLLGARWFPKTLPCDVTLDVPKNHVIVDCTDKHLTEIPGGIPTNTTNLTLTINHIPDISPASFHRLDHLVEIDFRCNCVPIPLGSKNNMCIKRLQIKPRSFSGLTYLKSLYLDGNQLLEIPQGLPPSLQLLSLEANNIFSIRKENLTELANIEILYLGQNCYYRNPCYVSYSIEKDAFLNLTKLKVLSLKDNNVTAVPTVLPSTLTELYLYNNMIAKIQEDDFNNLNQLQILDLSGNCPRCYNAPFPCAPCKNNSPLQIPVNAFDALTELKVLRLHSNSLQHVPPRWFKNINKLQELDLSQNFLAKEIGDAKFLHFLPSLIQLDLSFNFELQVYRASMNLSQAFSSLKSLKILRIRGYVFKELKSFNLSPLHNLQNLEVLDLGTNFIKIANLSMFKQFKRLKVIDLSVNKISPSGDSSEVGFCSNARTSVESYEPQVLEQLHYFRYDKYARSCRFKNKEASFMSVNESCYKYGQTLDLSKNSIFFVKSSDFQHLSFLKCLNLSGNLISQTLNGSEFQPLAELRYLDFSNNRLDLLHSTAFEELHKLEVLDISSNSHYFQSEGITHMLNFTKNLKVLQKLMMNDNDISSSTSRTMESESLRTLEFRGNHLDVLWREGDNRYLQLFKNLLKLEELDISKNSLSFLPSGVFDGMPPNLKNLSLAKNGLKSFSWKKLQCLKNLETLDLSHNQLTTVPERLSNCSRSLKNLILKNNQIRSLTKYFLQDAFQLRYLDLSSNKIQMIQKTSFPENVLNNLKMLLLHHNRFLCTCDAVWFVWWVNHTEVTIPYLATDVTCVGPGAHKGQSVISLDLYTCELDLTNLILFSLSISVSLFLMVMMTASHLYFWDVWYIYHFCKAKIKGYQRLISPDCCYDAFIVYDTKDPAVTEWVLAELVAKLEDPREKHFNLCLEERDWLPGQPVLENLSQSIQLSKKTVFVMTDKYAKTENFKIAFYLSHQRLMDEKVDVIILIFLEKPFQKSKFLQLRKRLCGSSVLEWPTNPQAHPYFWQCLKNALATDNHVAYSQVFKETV
In short: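 Cryopreserved PBMCs from leukapheresis of a single healthy human donor, chosen as a consistent, robust responder to TLR7 agonist stimulation. Cells were incubated with compound for 24 h over an eight-point concentration range. Secreted IFN-α was measured to build dose-response curves. MEC was taken as the lowest concentration giving cytokine levels ≥3-fold over untreated control cultures.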

[2] = Lipophilicity, log D of the compound; type: physicochemical; settings: octanol/water

| SMILES | Ratio (Homo sapiens) | MEC [1] [nM] | logD [2] |
| --- | --- | --- | --- |
| CC(C)COc1nc(N)c2c(n1)N(Cc1cccc(CN3CCCC3)c1)CC(=O)N2 | 0 | 10000 | – |
| CCCCOc1cc2c(c(N)n1)NC(=O)CN2Cc1cccc(CN2CCCC2)c1 | 10 | 300 | – |
| CCCCOc1nc(N)c2c(n1)N(Cc1ccc(CN3CCCC3)cc1)CC(=O)N2 | 10 | 1 | – |
| CCCCOc1nc(N)c2c(n1)N(Cc1cccc(CN3CCCC3)c1)CCC(=O)N2 | – | > 10000 | – |
| CCCCOc1nc(N)c2c(n1)N(Cc1ccccc1)CC(=O)N2 | 0.3 | – | – |
| Nc1nc(OCC2CCOCC2)nc2c1NC(=O)CN2Cc1cccc(CN2CCCC2)c1 | 100 | 10 | – |
| Nc1nc(OCCC2CC2)nc2c1NC(=O)CN2Cc1cccc(CN2CCCC2)c1 | 10 | 30 | – |
| CCCCOc1nc(N)c2c(n1)N(Cc1ccc(-c3cccc(CN4CCCC4)c3)cc1)CC(=O)N2 | 10 | 3 | – |
| CCCCOc1nc(N)c2c(n1)N(Cc1ccc3c(c1)CCN(C(C)C)C3)CC(=O)N2 | 10 | 3 | – |
| COCCOc1nc(N)c2[nH]c(=O)c(=O)n(Cc3cccc(CN4CCCC4)c3)c2n1 | 3 | 100 | – |
| CCCCOc1nc(N)c2c(n1)N(Cc1ccc(CCCN3CCCC3)nc1)CC(=O)N2 | 30 | 3 | – |
| CCCCSc1nc(N)c2c(n1)N(Cc1cccc(CN3CCCC3)c1)CC(=O)N2 | 30 | 100 | – |
| CCCCOc1nc(N)c2[nH]c(=O)n(Cc3cccc(CN4CCCC4)c3)c2n1 | – | 0.03 | – |
| CCCCOc1nc(N)c2c(n1)N(Cc1cccc(CN3CCCC3)c1)C(C)C(=O)N2 (configuration not stated) | 30 | 300 | – |
| CCCCOc1nc(N)c2c(n1)N(Cc1cccc(CN3CCOCC3)c1)CC(=O)N2 | 3.3 | 300 | – |
| COCCOc1nc(N)c2c(n1)N(Cc1cccc(CN3CCCC3)c1)CC(=O)N2 | 1000 | 10 | 1 |
| CCCCOc1nc(N)c2[nH]c(=O)c(=O)n(Cc3ccc(CN4CCCC4)cc3)c2n1 | 10 | 0.32 | – |
| CCCCOc1cc2c([nH]c(=O)c(=O)n2Cc2ccc(-c3ccc(CN4CCCC4)cc3)cc2)c(N)n1 | 3 | 10 | – |
| CCCCOc1cc2c([nH]c(=O)c(=O)n2Cc2ccc(-c3cccc(CN4CCCC4)c3)cc2)c(N)n1 | 3 | 30 | – |
| CCCCNc1nc(N)c2[nH]c(=O)c(=O)n(Cc3cccc(CN4CCCC4)c3)c2n1 | 30 | 3 | – |
| CCCCOc1nc(N)c2c(n1)NC(Cc1cccc(CN3CCCC3)c1)C(=O)N2 (configuration not stated) | – | > 10000 | – |
| CCCCOc1nc(N)c2c(n1)N(Cc1ccccc1CN1CCCC1)CC(=O)N2 | 100 | 100 | – |
| CCCCCOc1nc(N)c2c(n1)N(Cc1cccc(CN3CCCC3)c1)CC(=O)N2 | 100 | 100 | – |

| SMILES | Ratio (Homo sapiens) | MEC [1] [nM] | logD [2] |
| --- | --- | --- | --- |
| CCC[C@H](C)Oc1nc(N)c2c(n1)N(Cc1cccc(CN3CCCC3)c1)CC(=O)N2 | 33 | 3 | – |
| CCCCOc1nc(N)c2c(n1)N(C)C(Cc1cccc(CN3CCCC3)c1)C(=O)N2 (configuration not stated) | 30 | 320 | – |
| Nc1nc(OCc2ccccc2)nc2c1NC(=O)CN2Cc1cccc(CN2CCCC2)c1 | 3.3 | 3000 | – |
| CCCCOc1nc(N)c2c(n1)N(Cc1ccc(CN3CCCC3)cc1)C(C)C(=O)N2 (configuration not stated) | 30 | 10 | – |
| CCCN(C)C(=O)c1nc(N)c2c(n1)N(Cc1cccc(CN3CCCC3)c1)CC(=O)N2 | 10 | 1000 | – |
| CCCCOc1nc(N)c2c(n1)N(Cc1cccc(CN3CCCCC3)c1)CC(=O)N2 | 3.3 | 30 | – |
| CCCCOc1cc2c(c(N)n1)NC(=O)CN2Cc1ccc(CN2CCCC2)cc1 | 10 | 30 | – |
| CCCCOc1cc2c([nH]c(=O)c(=O)n2Cc2ccc(CN3CCCC3)cc2)c(N)n1 | 3 | 3 | – |
| Nc1nc(OCC2CCCCC2)nc2c1NC(=O)CN2Cc1cccc(CN2CCCC2)c1 | 3.3 | 3000 | – |
| COCCNc1nc(N)c2c(n1)N(Cc1cccc(CN3CCCC3)c1)CC(=O)N2 | 10 | 1000 | – |
| CCCCNc1nc(N)c2c(n1)N(Cc1cccc(CN3CCCC3)c1)CC(=O)N2 | 1000 | 10 | – |
| CCCN(C)C(=O)c1nc(N)c2[nH]c(=O)c(=O)n(Cc3cccc(CN4CCCC4)c3)c2n1 | 10 | 1000 | – |
| CCCCOc1nc(N)c2c(n1)N(Cc1cccc(CN3CCCC3)c1)C1(CC1)C(=O)N2 | 3 | 1000 | – |
| CCCCOc1nc(N)c2c(n1)N(Cc1ccc3c(c1)CN(C(C)C)CC3)CC(=O)N2 | 3 | 3 | – |
| CCCCOc1nc(N)c2c(n1)N(C)C(Cc1ccc(CN3CCCC3)cc1)C(=O)N2 (configuration not stated) | 10 | 1000 | – |
| CCCCOc1nc(N)c2c(n1)N(Cc1ccc(-c3ccc(CN4CCCC4)cc3)cc1)CC(=O)N2 | 3.3 | 3 | – |
| CCC(CC)COc1nc(N)c2c(n1)N(Cc1cccc(CN3CCCC3)c1)CC(=O)N2 | 30 | 10 | – |
| CCCCCc1nc(N)c2c(n1)N(Cc1cccc(CN3CCCC3)c1)CC(=O)N2 | 30 | 320 | – |
| COCCOc1cc2c(c(N)n1)NC(=O)CN2Cc1ccc(CN2CCCC2)cc1 | 10 | 0.32 | – |
| CCCCOc1cc2c([nH]c(=O)c(=O)n2Cc2cccc(CN3CCCC3)c2)c(N)n1 | 10 | 30 | – |
| CCCCOc1nc(N)c2c(n1)N1Cc3cccc(CN4CCCC4)c3CC1C(=O)N2 (configuration not stated) | 10 | 300 | – |
| CCCCOc1nc(N)c2[nH]c(=O)c(=O)n(Cc3cccc(CN4CCCC4)c3)c2n1 | 33 | 3 | – |
